# From ChEMBL document CHEMBL4311931, “Controlling cellular distribution of drugs with permeability modifying moieties” (Medchemcomm, 2019)
# Legend:
# PC-3 = assay: Antiproliferative activity against human PC3 cells assessed as reduction in cell viability by Celltiter-Glo assay; assay type: functional, cell-based
# How it was run: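 PC3 cells from ATCC, authenticated by STR analysis. Viability was read by CellTiter-Glo, and cell EC50 is the geometric mean of at least two duplicate runs.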
# [1] = biological target: T1, Nicotinamide phosphoribosyltransferase (Homo sapiens, UniProt P43490); assay: Displacement of fluorescent labelled OG488 from human full length FLAG-tagged NAMPT (1 to 491 residues) expressed in HEK293-6E cells in absence of PRPP by TR-FRET assay; assay type: cell-based
# [2] = Permeability of compound in 5% DMSO after 7 hrs by PAMPA; assay type: ADME; conditions: read-out: permeability
# [3] = biological target: T1, Nicotinamide phosphoribosyltransferase; assay: Displacement of fluorescent labelled OG488 from human full length FLAG-tagged NAMPT (1 to 491 residues) expressed in HEK293-6E cells in presence of PRPP by TR-FRET assay; assay type: cell-based
# DLD-1 [4] = assay: cells; conditions: Homo sapiens
# DLD-1 [5] = assay: cells; conditions: Homo sapiens; remark: listed apart in the source
# K562 = assay: Antiproliferative activity against human K562 cells assessed as reduction in cell viability by measuring ATP level incubated for 3 days by Celltiter-Glo assay; assay type: functional, cell-based; conditions: K562, 72 h
# How it was run: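 K562 cells grown in RPMI 1640 with 50 mM HEPES and 10% FBS at 37 °C in 5% CO2, then plated at 20 000 cells per well. Compounds were log-serially diluted in DMSO, then in RPMI, to final concentrations of 10 000 nM to 0.01 nM. Cells were exposed for 3 days, and total intracellular ATP was read by CellTiter-Glo. IC50 is the geometric mean of at least two duplicate runs.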
# [6] = biological target: T2, 5-hydroxytryptamine receptor 1A (Homo sapiens) (UniProt P08908); assay: Displacement of [3H]-OH-DPAT from human recombinant 5-HT1A receptor measured after 60 mins by scintillation counter method relative to parent compound
# T2 sequence (whole entry): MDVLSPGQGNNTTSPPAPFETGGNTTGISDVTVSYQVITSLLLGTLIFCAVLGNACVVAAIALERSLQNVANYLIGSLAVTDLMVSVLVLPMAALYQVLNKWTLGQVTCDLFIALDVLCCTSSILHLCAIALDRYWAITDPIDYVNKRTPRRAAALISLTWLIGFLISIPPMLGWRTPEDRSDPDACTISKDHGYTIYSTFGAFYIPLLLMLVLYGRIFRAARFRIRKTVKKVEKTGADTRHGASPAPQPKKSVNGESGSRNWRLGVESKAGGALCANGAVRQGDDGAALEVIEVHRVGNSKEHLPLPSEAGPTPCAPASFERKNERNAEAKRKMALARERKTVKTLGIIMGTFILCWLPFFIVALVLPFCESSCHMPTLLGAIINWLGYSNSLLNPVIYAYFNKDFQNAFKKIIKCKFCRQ
# [7] = biological target: T3, 5-hydroxytryptamine receptor 1A (Homo sapiens, UniProt P08908); assay: Antagonist activity at human 5HT1A expressed in BAF3 cells by fluorimetry analysis; assay type: cell-based
# T3 sequence (P08908 whole entry): T2 sequence (whole entry)
# [8] = biological target: T4, Beta-2 adrenergic receptor (Homo sapiens, UniProt P07550); assay: Antagonist activity at human recombinant beta2 adrenoreceptor expressed in CHOK1 cells incubated for 30 mins by HTRF; assay type: cell-based
# Target sequence in this assay (P07550 whole entry): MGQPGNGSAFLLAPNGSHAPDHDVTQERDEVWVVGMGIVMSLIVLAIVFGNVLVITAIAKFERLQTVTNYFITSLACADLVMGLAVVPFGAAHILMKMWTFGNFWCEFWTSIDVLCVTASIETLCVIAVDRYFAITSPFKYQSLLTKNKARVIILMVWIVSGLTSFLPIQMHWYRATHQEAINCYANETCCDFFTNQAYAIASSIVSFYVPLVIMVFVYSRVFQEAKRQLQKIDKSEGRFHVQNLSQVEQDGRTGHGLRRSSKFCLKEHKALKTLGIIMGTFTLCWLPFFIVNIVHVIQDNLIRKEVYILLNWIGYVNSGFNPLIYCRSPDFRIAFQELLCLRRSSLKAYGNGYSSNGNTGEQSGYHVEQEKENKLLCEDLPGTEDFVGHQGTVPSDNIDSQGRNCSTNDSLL
# [9] = biological target: T3, 5-hydroxytryptamine receptor 1A; assay: Displacement of [3H]-OH-DPAT from human recombinant 5-HT1A receptor measured after 60 mins by scintillation counter method
# [10] = biological target: T4, Beta-2 adrenergic receptor; assay: Displacement of [3H](-)CGP 12177 from human recombinant beta2 adrenoceptor after 120 mins by scintillation counting method relative to parent compound
# Target sequence in this assay (P07550 whole entry, looked up): as the sequence (P07550 whole entry) above
# [11] = biological target: T4, Beta-2 adrenergic receptor; assay: Displacement of [3H](-)CGP 12177 from human recombinant beta2 adrenoceptor after 120 mins by scintillation counting method
# Target sequence in this assay (P07550 whole entry): as above
# [12] = biological target: T4, Beta-2 adrenergic receptor; assay: Antagonist activity at human recombinant beta2 adrenoreceptor expressed in CHOK1 cells incubated for 30 mins by HTRF relative to parent compound; assay type: cell-based
# Target sequence in this assay (P07550 whole entry, looked up): as the sequence (P07550 whole entry) above
# T1 sequence (P43490 whole entry, the tested form may be a part): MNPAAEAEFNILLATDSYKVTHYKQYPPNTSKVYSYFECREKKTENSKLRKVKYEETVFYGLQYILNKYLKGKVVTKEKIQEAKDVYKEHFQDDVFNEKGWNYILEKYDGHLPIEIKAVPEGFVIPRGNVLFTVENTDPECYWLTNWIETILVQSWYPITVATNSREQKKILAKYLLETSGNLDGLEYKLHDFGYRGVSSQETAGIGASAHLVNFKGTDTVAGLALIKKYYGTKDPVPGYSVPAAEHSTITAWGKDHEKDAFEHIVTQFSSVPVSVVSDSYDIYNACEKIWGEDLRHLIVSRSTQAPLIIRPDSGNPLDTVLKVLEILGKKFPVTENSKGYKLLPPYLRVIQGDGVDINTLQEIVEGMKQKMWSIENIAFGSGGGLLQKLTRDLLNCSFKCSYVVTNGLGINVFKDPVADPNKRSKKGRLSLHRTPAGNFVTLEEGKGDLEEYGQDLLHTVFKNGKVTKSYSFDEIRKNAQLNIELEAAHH
Structure (SMILES),Papp at 7 h [2] [×10⁻⁶ cm/s],EC50 (DLD-1 [4]) [µM],EC50 (DLD-1 [5]) [µM],fold change (FC) [6],IC50 [7] [µM],IC50 [8] [µM],Ki [9] [µM],fold change (FC) [10],Ki [11] [µM],fold change (FC) [12],other results
NCc1cccc(C(=O)N2CCC(CCCCNC(=O)/C=C/c3cccnc3)CC2)c1,0.092,–,–,–,–,–,–,–,–,–,IC50 (PC-3): 0.0302 µM; Ki [1]: 0.055 µM; Ki [3]: 0.0011 µM
Cc1nc(Nc2ncc(C(=O)Nc3c(C)cccc3Cl)s2)cc(N2CCN(CCOCCOCCNC(=O)C3C(C(=O)O)C(C(=O)O)C3C(=O)O)CC2)n1 (configuration not stated),0.0122,–,–,–,–,–,–,–,–,–,IC50 (K562): 0.183 µM
Cc1nc(Nc2ncc(C(=O)Nc3c(C)cccc3Cl)s2)cc(N2CCN(CCOCCOCCN)CC2)n1,0.056,–,–,–,–,–,–,–,–,–,IC50 (K562): 0.628 µM
Cc1nc(Nc2ncc(C(=O)Nc3c(C)cccc3Cl)s2)cc(N2CCN(CCOCCOCCNC(=O)CCCCCC3(C)C(/C=C/C=C/C=C4/N(CCCS(=O)(=O)O)c5ccc(S(=O)(=O)O)cc5C4(C)C)=[N+](CCCS(=O)(=O)[O-])c4ccc(S(=O)(=O)O)cc43)CC2)n1 (configuration not stated),–,–,–,–,–,–,–,–,–,–,IC50 (K562): 0.0291 µM
COC(=O)CSCCCc1ccccc1OCC(O)CNC(C)C (configuration not stated),0.0436,–,–,1,2.9,0.072,0.0561,1,0.015,1,–
C=CCc1ccccc1OCC(O)CNCCOCCOCCOCCOCCNC(=O)CS(=O)(=O)O (configuration not stated),–,–,–,12.1,> 1,0.0834,0.261,150,0.752,25.3,–
CC(C)NCC(O)COc1ccccc1CCCSCC(=O)NCCOCCOCCNC(=O)CS(=O)(=O)O (configuration not stated),–,–,–,15.1,> 10,0.086,1.78,1.09,0.0164,1.19,–
O=C(/C=C/c1cccnc1)NCCCCC1CCN(C(=O)c2ccccc2)CC1 [DAPORINAD],39.5,–,–,–,–,–,–,–,–,–,IC50 (PC-3): 0.006 µM
CC(C)NCC(O)COc1ccccc1CCCSCC(=O)NCCOCCOCCN (configuration not stated),–,–,–,6.32,> 10,0.019,2.86,0.19,0.0029,0.26,–
C=CCc1ccccc1OCC(O)CNCCOCCOCCOCCOCCNC(=O)CCCCCC1(C)C(/C=C/C=C/C=C2/N(CCCS(=O)(=O)O)c3ccc(S(=O)(=O)O)cc3C2(C)C)=[N+](CCCS(=O)(=O)[O-])c2ccc(S(=O)(=O)O)cc21 (configuration not stated),–,–,–,132,> 1,0.5,2.86,1090,0.547,151,–

# Second part, led by results:
Papp at 7 h [2] [×10⁻⁶ cm/s],EC50 (DLD-1 [4]) [µM],EC50 (DLD-1 [5]) [µM],Structure (SMILES),fold change (FC) [6],IC50 [7] [µM],IC50 [8] [µM],Ki [9] [µM],fold change (FC) [10],Ki [11] [µM],fold change (FC) [12],other results
0.00119,0.6,> 100,NCCOCCOCC(=O)N1CCN(C(=O)c2cc(Cc3n[nH]c(=O)c4ccccc34)ccc2F)CC1,–,–,–,–,–,–,–,–
–,0.6,70,CC1(CCCCCC(=O)NCCOCCOCC(=O)N2CCN(C(=O)c3cc(Cc4n[nH]c(=O)c5ccccc45)ccc3F)CC2)C(/C=C/C=C/C=C2/N(CCCS(=O)(=O)O)c3ccc(S(=O)(=O)O)cc3C2(C)C)=[N+](CCCS(=O)(=O)[O-])c2ccc(S(=O)(=O)O)cc21 (configuration not stated),–,–,–,–,–,–,–,–
3.37,0.1,19,O=C(c1cc(Cc2n[nH]c(=O)c3ccccc23)ccc1F)N1CCN(C(=O)C2CC2)CC1 [OLAPARIB],–,–,–,–,–,–,–,–
0.0274,–,–,Cc1nc(Nc2ncc(C(=O)Nc3c(C)cccc3Cl)s2)cc(N2CCN(CCOCCOCCNC(=O)CS(=O)(=O)O)CC2)n1,–,–,–,–,–,–,–,IC50 (K562): 0.12 µM
–,1.1,53,O=C(CS(=O)(=O)O)NCCOCCOCC(=O)N1CCN(C(=O)c2cc(Cc3n[nH]c(=O)c4ccccc34)ccc2F)CC1,–,–,–,–,–,–,–,–
0.081,0.2,> 100,O=C(c1cc(Cc2n[nH]c(=O)c3ccccc23)ccc1F)N1CCNCC1,–,–,–,–,–,–,–,–
